# From PubChem
# WT yeast gro inh = growth inhibition of WT yeast, mitochondrial fusion screen. mitochondrial fusion phenotypic screen, WT strain. inhibition, % at 10 µM. 190,000 tested, 2.1% active. AID 1362; in the data active = inhibition above about 58%; tested in S. cerevisiae
# CHOP inh = CHOP inhibition in unfolded protein response. CHO-K1 CHOP-promoter luciferase, tunicamycin-induced, 15-18 h. inhibition, % at 10 µM. 220,000 tested, 3.8% active. AID 2732;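 active = compounds that reduced the stress-induced luciferase reporter signal by more than about 70% of percent inhibition, limit read from the data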;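 also: 0% = tunicamycin plus vehicle and 100% = wells without tunicamycin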
# Tb MetRS inh = blocks T. brucei methionyl-tRNA synthetase activity; AID 624268; 360,000 tested, 0.4% active; purified T. brucei MetRS, ATP depletion, Kinase-Glo luminescence; inhibition, % at 11.9 µM;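 active = inhibition above a per-plate cutoff of the control wells' mean inhibition plus 3 SD, cut at about 5.5% in these data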;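 also: 0% = DMSO wells median and 100% = median of wells with control inhibitor compound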
#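 assay system = parasite MetRS enzyme | timing = 15 min preincubation, 2 h reaction, all 25 °C | evaluation = percent inhibition relative to median high and low control wells | medium = HEPES buffer containing pyrophosphatase, BSA, spermine, DTT | compound = single dose, 11.9 µM final nominal, 0.9% final DMSO | detection = Kinase-Glo luminescence, ATP depletion format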
# MPTP inh = inhibitors of mitochondrial permeability transition pore | isolated mouse mitochondria, Ca2+ swelling absorbance, 30 min | inhibition, % at 10 µM | 360,000 tested, 1.4% active | AID 602449;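 active = inhibition of 50% or more, scaled per plate between neutral and stimulator controls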;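 also: 0% = DMSO wells given calcium and 100% = 1 mM EGTA wells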
# NR3A LBD binder = NR3A (human) ligand-binding domain modulation; 340,000 tested, 2.5% active; Tm shift relative to glycine control, % at 25 µM; NR3A LBD differential scanning fluorimetry, Tm shift; 0% = protein alone, 100% = glycine-bound protein;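 active = melting temperature shift of at least 10% of the positive control shift, at one fixed dose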
# EBV gp42 inh = EBV gp42 inhibition. Fluorescence polarization binding assay, mP read-out. inhibition, % (tested at 21.74 µM). 220,000 tested, 0.42% active; in the data active = inhibition above about 50%
# Target sequence (Q1HVG2 whole entry, looked up): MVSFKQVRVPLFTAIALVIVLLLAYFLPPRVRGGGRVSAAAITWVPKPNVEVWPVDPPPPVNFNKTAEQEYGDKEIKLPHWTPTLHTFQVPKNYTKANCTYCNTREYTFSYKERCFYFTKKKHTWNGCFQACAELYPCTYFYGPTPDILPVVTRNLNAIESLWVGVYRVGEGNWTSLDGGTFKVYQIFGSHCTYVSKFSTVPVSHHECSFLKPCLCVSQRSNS
# Numbers without * were called inactive; . = not tested or not shown. Rows were chosen to be rich in hits. Some 6.4% of all compounds tested hit in one or more screens of this group.
SMILES,WT yeast gro inh,CHOP inh,Tb MetRS inh,MPTP inh,NR3A LBD binder,EBV gp42 inh
COc1cc(/C=C/c2ccccc2)cc(OC)c1,.,.,-0.3,-0.4,0.5,.
COc1ccc(C(=O)Oc2ccc(C(=S)N3CCCC3)cc2)cc1OC,0.9,93.3*,.,.,.,-12.3
COc1ccc(CCNc2ccc(N3C(=O)CC(C)C3=O)cc2[N+](=O)[O-])cc1 (stereo not drawn),9.3,62.7,-0.8,7.4,2.0,-6.3
COc1ccc(/C=N\NC(=O)c2cccc(F)c2)cc1COc1ccccc1,.,.,-0.2,9.9,16.1*,.
Cc1ccc(C(=O)OCC(=O)NC2CCS(=O)(=O)C2)c(C)c1 (stereo not drawn),.,.,-0.3,1.3,3.2,.
FC(F)(F)c1cc(-c2ccccc2)nc(NCC2CCCO2)n1 (stereo not drawn),27.8,64.7,0.3,-0.3,4.6,-13.1
O=C(Nc1ccc(S(=O)(=O)NC2=NCCCCC2)cc1)c1cc(S(=O)(=O)N2CCOCC2)ccc1F,.,.,0.0,-2.5,21.8*,.
O=C(c1ccc(O)cc1)c1ccc(Cl)cc1,12.9,82.6*,-1.0,0.4,-0.8,-6.6
O=S(=O)(c1ccc(NC(=S)Nc2ccccc2)cc1)N1CCOCC1,-1.5,12.7,-0.4,5.7,3.3,-6.4
CCCCCCCSc1nsc(N)n1,65.8*,3.8,-0.6,1.4,-11.2,-4.3
CCCOc1ccc2cc(-c3ccccn3)c(=O)oc2c1,38.0,70.7*,-1.1,2.4,-1.4,-20.4
O=C(N/N=C/c1cccnc1)c1ccc(NC(=O)c2cccc(Cl)c2)cc1,.,.,-0.1,1.9,12.3*,.
CCc1ccc2nc(NC(=O)c3ccc(N4C(=O)CCC4=O)cc3)sc2c1,.,80.5*,-0.7,3.7,-0.2,-11.9
CNc1ccccc1C(C)(C)c1cc(-c2cccc(Br)c2)no1,72.7*,51.8,0.0,10.7,-0.3,0.7
COc1ccc(S(=O)(=O)N2CCOCC2)cc1NC(=O)COC(=O)CCOc1ccc(C)cc1,.,.,-0.1,0.4,2.1,.
Cc1cccc(N2CCN(c3nc(C)cc(C)c3C#N)CC2C)c1 (stereo not drawn),.,.,-0.1,0.8,0.4,.
COc1ccc(S(=O)(=O)N2CCCC2CNC(=O)C(=O)NC2CCCC2)cc1 (stereo not drawn),.,.,-0.2,0.7,.,.
CCC1CCCCN1CCCNC(=O)CNC(=O)c1nn(-c2ccc(OC)c(Cl)c2)c(=O)c2ccccc12 (stereo not drawn),.,.,0.2,-0.2,-1.3,.
CCn1c(Oc2ccc(F)cc2)nc2c1c(=O)n(C)c(=O)n2C,20.4,17.8,-0.4,-3.0,0.1,-22.3
O=S1(=O)c2ccccc2OC(COCc2ccccc2)CN1Cc1ccccc1 (stereo not drawn),.,.,-2.0,-0.6,18.1*,.
Nc1ccn(Cc2ccccc2F)n1,-9.7,20.1,-0.1,-0.4,-0.3,-16.0
COC(=O)c1ccc(C(=O)Nc2ccc3nc(-c4ccncc4)[nH]c3c2)cc1,.,.,-0.5,7.7,15.4*,.
CC(C)CN(/C=N/c1sc2c(c1C#N)CCCCC2)CC(C)C,16.8,73.5*,-2.2,-0.5,2.1,-7.8
Cc1ccc(S(=O)(=O)NN=C2C3CC4CC(C3)CC2C4)cc1,.,.,-0.3,0.9,-0.9,.
CCCCOCCCNC(=O)Cc1cccs1,2.6,-2.7,-0.7,0.2,10.5*,-15.2
SMILES,WT yeast gro inh,CHOP inh,Tb MetRS inh,MPTP inh,NR3A LBD binder,EBV gp42 inh
CC(=O)c1c(C)[nH]c(C(=O)OCC(=O)Nc2ccc3[nH]c(=O)[nH]c3c2)c1C,.,.,-0.2,-2.2,20.8*,.
CN(Cc1c(C(=O)N/N=C/c2cccc(Cl)c2)nnn1-c1nonc1N)c1ccccc1,.,.,-0.3,-0.4,21.0*,.
CC(C)(C)NS(=O)(=O)c1ccc(Oc2ncc(C(F)(F)F)cc2Cl)cc1,0.0,-0.4,-0.4,4.6,-0.8,-7.4
Cc1cc(OC(=O)c2ccc(C(F)(F)F)cc2)c([N+](=O)[O-])c(=O)[nH]1,.,.,0.0,-0.4,0.6,.
COc1cc(/C=C2\SC(=S)N(NS(=O)(=O)c3ccc(C)cc3)C2=O)ccc1O,.,22.2,5.1,15.2,-4.9,-39.8
Cc1nn(-c2ccccc2)c2sc(C(=O)NNC(=O)COc3ccccc3)cc12,-25.4,-27.8,-0.1,3.7,-3.1,3.6
O=C(CSc1nc2sc3c(c2c(=O)n1-c1ccccc1)CCCC3)NCc1ccco1,8.7,84.4*,-0.6,-1.0,1.6,-18.3
